Experimental data gathered from unrelated publications.
Protocols differ between the studies behind these lines.
Target: Dual specificity tyrosine-phosphorylation-regulated kinase 3 (DYRK3, Homo sapiens, UniProt O43781)
One construct used (O43781 1-588): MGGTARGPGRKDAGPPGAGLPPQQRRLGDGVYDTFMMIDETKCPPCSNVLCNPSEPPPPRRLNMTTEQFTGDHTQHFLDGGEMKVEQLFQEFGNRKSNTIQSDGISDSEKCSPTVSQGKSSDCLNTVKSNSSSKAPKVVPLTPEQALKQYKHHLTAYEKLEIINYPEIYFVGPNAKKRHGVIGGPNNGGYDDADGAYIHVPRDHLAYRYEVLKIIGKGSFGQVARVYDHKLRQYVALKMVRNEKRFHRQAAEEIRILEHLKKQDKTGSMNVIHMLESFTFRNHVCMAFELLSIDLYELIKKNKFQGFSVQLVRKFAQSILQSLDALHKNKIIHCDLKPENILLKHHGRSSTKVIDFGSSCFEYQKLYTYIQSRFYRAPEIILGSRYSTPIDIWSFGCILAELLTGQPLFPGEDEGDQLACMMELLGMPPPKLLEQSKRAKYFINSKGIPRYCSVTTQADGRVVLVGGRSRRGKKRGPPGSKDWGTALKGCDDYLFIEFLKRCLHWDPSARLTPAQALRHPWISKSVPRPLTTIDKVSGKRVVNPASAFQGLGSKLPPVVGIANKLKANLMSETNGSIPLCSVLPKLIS

SMILES | read-out | mode | method | tested at | measurement | value
COc1cc(-c2cc(-c3ccc(N4CCNCC4)cc3)cnc2C)cc(OC)c1OC | enzyme activity | inhibitor |  | 0.1 µM | inhibition | 1%
CC/C(=N\NC(=O)NCc1cccc(O)c1)c1ccc(O)c(C)c1O | enzyme activity | inhibitor |  | 0.1 µM | inhibition | 1.6%
COc1cc(/C=C/C(=O)CC(=O)/C=C/c2ccc(O)c(OC)c2)ccc1O | enzyme activity | inhibitor |  | 1 µM | activity vs control | 11%
Cn1cncc1C1=CN(c2ncnc3[nH]cnc23)CCS1 | enzyme activity | inhibitor | radiometric | 2 µM | inhibition | 90.9%
COc1cc2ncnc(Nc3ccc(Oc4ccccc4)c(C)c3C)c2cc1OC | enzyme activity | inhibitor |  | 1 µM | inhibition | -3%
Cn1cnc(Br)c1C1=CN(c2ncnc3[nH]cnc23)CCS1 | enzyme activity | inhibitor | radiometric | 50 nM | inhibition | 49.8%
O=C(O)c1ccc2c(c1)nc(NCc1ccccc1)c1ccncc12 | enzyme activity | inhibitor | radiometric | 1 µM | remaining activity | 21%
O=C1NC(=O)c2cc(Nc3ccc(F)cc3)c(Nc3ccc(F)cc3)cc21 | cell-free assay |  |  | 0.5 µM | remaining signal | 97.1%
COc1cccc(CCNc2nc3cc(C(=O)O)ccc3c3cnccc23)c1 | enzyme activity | inhibitor | radiometric | 1 µM | remaining activity | 11%
O=C(Nc1cnn(-c2csc(C(=O)NC3COC3)c2)c1)Nc1ccccc1Cl | enzyme activity | inhibitor |  | 5 µM | remaining activity | 93.3%
O=C(O)c1ccc2c(c1)nc(Nc1cccc(F)c1)c1ncncc12 | enzyme activity | inhibitor | radiometric | 1 µM | remaining activity | 9%
N#CCCc1ccc2c(c1)-c1[nH]c3ccc([N+](=O)[O-])cc3c1CC(=O)N2 | cell-free assay |  |  | 0.5 µM | remaining signal | 97.6%
O=C(O)c1ccc2c(c1)nc(NCCc1cccc(F)c1)c1ccncc12 | enzyme activity | inhibitor | radiometric | 1 µM | remaining activity | 7%
COc1cc(Nc2cnc(C#N)c(O[C@H](C)CN(C)C)n2)ncc1-c1cnn(C)c1 | enzyme activity | inhibitor | radiometric | 1 µM | remaining activity | 98%
